The results in this text go back to ChEMBL document CHEMBL1817654, “Synthesis and protective effects of aralkyl alcoholic 2-acetamido-2-deoxy-β-D-pyranosides on hypoglycemia and serum limitation induced apoptosis in PC12 cell” (2011).

In test [1] the test system is PC-12. As to the kind of experiment: Neuroprotective activity in rat differentiated PC12 cells assessed protection against hypoglycemia and serum limitation-induced decrease in cell viability at 40 uM after 24 hrs by MTT assay. The test is classed as functional. The method, boiled down:
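NGF-differentiated PC12 cells (50 ng/ml every other day, 6 days) pretreated with 8, 40 or 200 µM for 24 h. Insult: 24 h in glucose-free DMEM with 1% horse serum and 1% FBS, compound kept. MTT added to 0.5 mg/ml for 4 h at 37 °C, formazan dissolved in 20% SDS, absorbance read at 570 nm. Viability given as % of unstressed control. Three independent experiments, each in triplicate.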
A general note: Formazan colour is commonly taken as a measure of viable cells.

Test [2] deals with PC-12. Kind of test: Neuroprotective activity in rat differentiated PC12 cells assessed protection against hypoglycemia and serum limitation-induced late stage of apoptosis at 40 uM after 24 hrs using annexin V/propidium iodide double staining by flow cytometry. The test is classed as functional, cell-based. Summed up:
(§1)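 Differentiated PC12 cells pretreated 24 h, then 24 h of glucose-free DMEM with 1% horse and 1% fetal serum. Harvested cells resuspended at 1 × 10⁶/ml in binding buffer (10 mM HEPES, 140 mM NaCl, 2.5 mM CaCl₂). FITC-annexin V and PI added, 15 min in the dark at room temperature, analysed by flow cytometry within 1 h. Three independent experiments in triplicate.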

In test [3] the test system is PC-12. Kind of test: Neuroprotective activity in rat differentiated PC12 cells assessed reversal of hypoglycemia and serum limitation-induced mitochondrial membrane potential at 40 uM after 24 hrs using Rhodamine dye by confocal microscopic analysis. The test is classed as functional. Summed up: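 Differentiated PC12 cells given 24 h pretreatment, then 24 h in glucose-free DMEM with 1% horse serum and 1% FBS. Rhodamine 123 added to 2 µM final for 30 min at 37 °C. Cells fixed in 4% paraformaldehyde and imaged by confocal microscopy (ex 488, em 530 nm, ×400). Fluorescence intensity given as % of control. Three independent experiments in triplicate.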

The test system of test [4] is PC-12. Kind of test: Neuroprotective activity in rat differentiated PC12 cells assessed reduction of hypoglycemia and serum limitation-induced caspase 3 activity at 40 uM after 24 hrs by colorimetric assay relative to control. The test is classed as functional. Summed up: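 Treatment: NGF-differentiated PC12 cells preincubated 24 h, then 24 h of hypoglycemia and serum limitation. Lysates spun at 12,000 g for 10 min, protein measured by Bradford. Lysate incubated with reaction buffer and Ac-DEVD-pNA (10 µl of a 2 mM stock) for 4 h at 37 °C. pNA release read at 405 nm, expressed as % of control.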

The subject of test [5] is PC-12. Kind of test: Neuroprotective activity in rat differentiated PC12 cells assessed protection against hypoglycemia and serum limitation-induced apoptosis at 40 uM after 24 hrs by Hoechst 33342 staining analysis. The test is classed as functional. Summed up:
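PC12 cells kept in high-glucose DMEM with 10% horse serum and 5% FBS, differentiated with NGF (50 ng/ml) every other day for 6 days. Pretreated 24 h, then glucose-free DMEM with 1% horse and 1% fetal serum for 24 h with compound kept. Cells fixed in 4% paraformaldehyde, stained with Hoechst 33342 (5 µg/ml, 37 °C, 10 min). Condensed or fragmented nuclei counted under UV fluorescence as a fraction of total cells. Three independent experiments in triplicate.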

For test [6], the system named is PC-12. As to the kind of experiment: Neuroprotective activity in rat differentiated PC12 cells assessed protection against hypoglycemia and serum limitation-induced early stage of apoptosis at 40 uM after 24 hrs using annexin V/propidium iodide double staining by flow cytometry. The test is classed as functional. Summed up: as §1

Calls of active or inactive are those of the source. No cut-off for these calls is given here.

As for `COc1cc(CO[C@@H]2O[C@H](CO)[C@@H](O)[C@H](O)[C@H]2NC(C)=O)cc(OC)c1`, the outcome in test [1] was Active.
As for `CC(=O)N[C@H]1[C@H](OCCc2ccccc2)O[C@H](CO)[C@@H](O)[C@@H]1O`, in test [1], the outcome was inactive.
Turning to `COc1ccc(CCCO[C@@H]2O[C@H](CO)[C@@H](O)[C@H](O)[C@H]2NC(C)=O)cc1`, the Activity in test [1] is reported as 80.41%; in test [3], 79.05%; in test [5], 7.12%; in test [6] it was 15.51%. The outcome in test [2] was inactive. For the same compound, the “fold change (FC)” value in test [4] is listed as 1.69.
For `CC(=O)N[C@H]1[C@H](OCc2cccc(O)c2)O[C@H](CO)[C@@H](O)[C@@H]1O`, in test [1], the outcome was Active.
Take `COc1cc(CO[C@@H]2O[C@H](CO)[C@@H](O)[C@H](O)[C@H]2NC(C)=O)ccc1O`: in test [1], the Activity is 65.9%.
For `COc1ccc(CCO[C@@H]2O[C@H](CO)[C@@H](O)[C@H](O)[C@H]2NC(C)=O)cc1`, the Activity is 86.62% in test [1], 82.86% in test [3], 5.9% in test [5] and 11.21% in test [6]. In test [2], the outcome was inactive. The “fold change (FC)” value in test [4] was found to be 1.55.
For the compound `CC(=O)N[C@H]1[C@H](OCc2ccccc2)O[C@H](CO)[C@@H](O)[C@@H]1O`, in test [1], the outcome was inactive.
Regarding `OC[C@H]1O[C@@H](OCCc2ccc(O)cc2)[C@H](O)[C@@H](O)[C@@H]1O` [SALIDROSIDE], the Activity in test [1] is listed as 65.62%; in test [3], 71.43%; in test [5], 8.31%; in test [6], 17.56%. Moreover, the result in test [2] was inactive. Besides, the “fold change (FC)” value in test [4] is given as 1.97.
With `COc1cc(CCCO[C@@H]2O[C@H](CO)[C@@H](O)[C@H](O)[C@H]2NC(C)=O)ccc1O`, the Activity in test [1] is 62.38%.
For `CC(=O)N[C@H]1[C@H](OCCCc2ccc(O)cc2)O[C@H](CO)[C@@H](O)[C@@H]1O`, the outcome in test [1] was Active.
For the compound `CC(=O)N[C@H]1[C@H](OCc2ccc(O)cc2)O[C@H](CO)[C@@H](O)[C@@H]1O`, the Activity in test [1] is reported as 60.65%.
The same measure, in the same setting: for `CC(=O)N[C@H]1[C@H](OCCc2ccc(O)cc2)O[C@H](CO)[C@@H](O)[C@@H]1O` the value was 65.36%.
